One compound from article PMC12480952 (Nature Communications, 2025) can be followed below.

The structures appear in SMILES notation.

The subject of the experiment is FLAG-tagged, full-length WT BCL-2. The experiment in a line: Streptavidin pull-down from HEK 293T lysate, FLAG-BCL-2 WT, anti-FLAG western. It is filed as binding, human. As to conditions: biotinylated BAD SAHB 4.2 1 μM, 300 μg lysate, overnight 4 °C. The gist of the method:
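HEK 293T cells (DMEM, 10% FBS, penicillin/streptomycin, 2 mM glutamine; mycoplasma-free) were transfected at 70% confluence with 3 μg of plasmid encoding N-FLAG full-length BCL-2 (aa 1–239) and lysed after 24 h in CHAPS buffer. Lysate (300 μg) took 1 μM biotinylated test peptide ± competitor (0.1, 1.0, 10 μM), overnight, 4 °C. Streptavidin agarose capture followed (2 h, room temperature), then PBS and 1% NP-40 washes, LDS elution and anti-FLAG western; three independent repeats.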

Regarding `CC1(C)CCC(CN2CCN(c3ccc(C(=O)NS(=O)(=O)c4ccc(NCC5CCOCC5)c([N+](=O)[O-])c4)c(Oc4cnc5[nH]ccc5c4)c3)CC2)=C(c2ccc(Cl)cc2)C1` [venetoclax], the “displacement of biotin-BAD SAHB 4.2 from FLAG-BCL-2 WT” value (venetoclax 1 μM) was “near complete dissociation” and the “displacement of biotin-BAD SAHB 4.2 from FLAG-BCL-2 WT” value (venetoclax 10 μM) was “complete dissociation”.
